From ChEMBL document CHEMBL1126196, “Improvements in the minimum binding sequence of C5a: examination of His-67” (J Med Chem, 1992)
Square brackets hold non-standard residues; d marks the D form. Peptide text beside a SMILES is read from it. * marks the point of attachment. His(τ-Me) = Cn1cnc(C[C@H](N)C(=O)O)c1; His(π-Me) = Cn1cncc1C[C@H](N)C(=O)O; Hydrocinnamoyl = O=C(CCc1ccccc1)*; hPhe = N[C@@H](CCc1ccccc1)C(=O)O; Cha = N[C@@H](CC1CCCCC1)C(=O)O; Phg = N[C@H](C(=O)O)c1ccccc1

Experiments:
[1] = molecular target: T1, C5a anaphylatoxin chemotactic receptor 1 (Homo sapiens, UniProt P21730); experiment: Inhibitory activity against [125I]-rC5a binding to C5a anaphylatoxin chemotactic receptor in human polymorphonuclear leukocyte (PMNL) membranes
T1 sequence (P21730 whole entry): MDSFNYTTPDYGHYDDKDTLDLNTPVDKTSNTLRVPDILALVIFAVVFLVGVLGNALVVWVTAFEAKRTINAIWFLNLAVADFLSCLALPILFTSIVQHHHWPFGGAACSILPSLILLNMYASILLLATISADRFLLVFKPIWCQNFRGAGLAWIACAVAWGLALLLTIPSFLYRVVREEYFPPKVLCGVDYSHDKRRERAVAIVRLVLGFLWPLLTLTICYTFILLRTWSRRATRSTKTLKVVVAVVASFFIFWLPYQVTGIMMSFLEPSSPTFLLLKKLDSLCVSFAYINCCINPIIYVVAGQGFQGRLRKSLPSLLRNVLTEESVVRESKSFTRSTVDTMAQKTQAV
How it was run: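 Competition binding on human PMNL membrane fragments, peptides displacing ¹²⁵I-labelled recombinant C5a. Inhibition binding data converted to apparent dissociation constant (Ki) by the Cheng–Prusoff method.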

Cavia porcellus [2] = experiment: In vivo potency by its ability to cause evans blue dye leakage as a marker of increased vascular permeability when injected intradermally in guinea pig; type: functional, organism-based
Cavia porcellus [3] = experiment: In vivo agonist efficacy by its ability to cause evans blue dye leakage as a marker of increased vascular permeability when injected intradermally in guinea pig; type: functional; set-up: concentration or dose not given beside the values
How it was run: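 Guinea pig, intradermal injection of peptide at a single high concentration; Evans blue dye leakage read as vascular permeability increase, compared with the maximal response to a control rC5a injection included in each test group.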

Homo sapiens [4] = species on record: Homo sapiens; experiment: In vitro potency against polymorphonuclear leukocyte (PMNL) chemokinesis; type: functional
How it was run: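 PMNL chemokinesis run over half-log concentration steps based on the binding Ki; EC50 obtained by least-squares regression as the concentration giving 50% of that peptide's own maximal response.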

Homo sapiens [5] = species on record: Homo sapiens; experiment: In vitro agonist efficacy against polymorphonuclear leukocyte (PMNL) chemokinesis; set-up: concentration or dose not given beside the values

CSCC[C@H](NC(=O)[C@H](CC(=O)O)NC(=O)[C@H](CCCCN)NC(=O)[C@@H](N)Cc1ccccc1)C(=O)N[C@@H](CCC(N)=O)C(=O)N[C@@H](CC(C)C)C(=O)NCC(=O)N[C@@H](CCCN=C(N)N)C(=O)O
Ki [1]: 0.26 µM
EC50 (Cavia porcellus [2]): < 1000 µM
Activity (Cavia porcellus [3]): 60%
EC50 (Homo sapiens [4]): 0.46 µM
Activity (Homo sapiens [5]): 132%

H-ISFKDMQLGR-OH
EC50 (Cavia porcellus [2]): < 100 µM
Activity (Cavia porcellus [3]): 54%
EC50 (Homo sapiens [4]): 0.72 µM
Activity (Homo sapiens [5]): 76%

CSCC[C@H](NC(=O)[C@H](CC(=O)O)NC(=O)[C@H](CCCCN)NC(=O)[C@H](N)Cc1ccccc1)C(=O)N[C@@H](CCC(N)=O)C(=O)N[C@@H](CC(C)C)C(=O)NCC(=O)N[C@@H](CCCN=C(N)N)C(=O)O
Ki [1]: 79 µM
EC50 (Homo sapiens [4]): 80 µM
Activity (Homo sapiens [5]): 70%

CSCC[C@H](NC(=O)[C@H](CC(=O)O)NC(=O)[C@H](CCCCN)NC(=O)[C@@H](N)Cc1cccs1)C(=O)N[C@@H](CCC(N)=O)C(=O)N[C@@H](CC(C)C)C(=O)NCC(=O)N[C@@H](CCCN=C(N)N)C(=O)O [listing 1 of 2 here]
EC50 (Cavia porcellus [2]): < 1000 µM
EC50 (Homo sapiens [4]): 0.53 µM

CSCC[C@H](NC(=O)[C@H](CC(=O)O)NC(=O)[C@H](CCCCN)NC(=O)[C@@H](N)c1ccccc1)C(=O)N[C@@H](CCC(N)=O)C(=O)N[C@@H](CC(C)C)C(=O)NCC(=O)N[C@@H](CCCN=C(N)N)C(=O)O (H-[Phg]KDMQLGR-OH) [listing 1 of 2 here]
Ki [1]: 31 µM
EC50 (Homo sapiens [4]): 10 µM

H-HKDMQLGR-OH
EC50 (Homo sapiens [4]): 110 µM
Activity (Homo sapiens [5]): 129%

CSCC[C@H](NC(=O)[C@H](CC(=O)O)NC(=O)[C@H](CCCCN)NC(=O)[C@@H](N)CC1CCCCC1)C(=O)N[C@@H](CCC(N)=O)C(=O)N[C@@H](CC(C)C)C(=O)NCC(=O)N[C@@H](CCCNC(=N)N)C(=O)O (H-[Cha]KDMQLGR-OH)
Ki [1]: 13 µM

CSCC[C@H](NC(=O)[C@H](CC(=O)O)NC(=O)[C@H](CCCCN)NC(=O)[C@@H](N)CCc1ccccc1)C(=O)N[C@@H](CCC(N)=O)C(=O)N[C@@H](CC(C)C)C(=O)NCC(=O)N[C@@H](CCCN=C(N)N)C(=O)O (H-[hPhe]KDMQLGR-OH)
EC50 (Homo sapiens [4]): 15 µM
Activity (Homo sapiens [5]): 162%

Ac-FKDMQLGR-OH [listing 1 of 2 here]
Activity (Homo sapiens [5]): 76%

CSCC[C@H](NC(=O)[C@H](CC(=O)O)NC(=O)[C@H](CCCCN)NC(=O)CCc1ccccc1)C(=O)N[C@@H](CCC(N)=O)C(=O)N[C@@H](CC(C)C)C(=O)NCC(=O)N[C@@H](CCCN=C(N)N)C(=O)O (Hydrocinnamoyl-KDMQLGR-OH)
EC50 (Homo sapiens [4]): 0.8 µM
Activity (Homo sapiens [5]): 84%

CSCC[C@H](NC(=O)[C@H](CC(=O)O)NC(=O)[C@H](CCCCN)NC(=O)[C@H](N)Cc1cccs1)C(=O)N[C@@H](CCC(N)=O)C(=O)N[C@@H](CC(C)C)C(=O)NCC(=O)N[C@@H](CCCN=C(N)N)C(=O)O
Activity (Cavia porcellus [3]): 85%

CSCC[C@H](NC(=O)[C@H](CC(=O)O)NC(=O)[C@H](CCCCN)NC(=O)[C@@H](N)CC1CCCCC1)C(=O)N[C@@H](CCC(N)=O)C(=O)N[C@@H](CC(C)C)C(=O)NCC(=O)N[C@@H](CCCN=C(N)N)C(=O)O (H-[Cha]KDMQLGR-OH) [listing 1 of 2 here]
EC50 (Homo sapiens [4]): 3 µM

CSCC[C@H](NC(=O)[C@H](CC(=O)O)NC(=O)[C@H](CCCCN)NC(=O)[C@@H](N)CC1CCCCC1)C(=O)N[C@@H](CCC(N)=O)C(=O)N[C@@H](CC(C)C)C(=O)NCC(=O)N[C@@H](CCCN=C(N)N)C(=O)O (H-[Cha]KDMQLGR-OH) [listing 2 of 2 here]
Activity (Homo sapiens [5]): 154%

CSCC[C@H](NC(=O)[C@H](CC(=O)O)NC(=O)[C@H](CCCCN)NC(=O)[C@@H](N)CCc1ccccc1)C(=O)N[C@@H](CCC(N)=O)C(=O)N[C@@H](CC(C)C)C(=O)NCC(=O)N[C@@H](CCCNC(=N)N)C(=O)O (H-[hPhe]KDMQLGR-OH)
Ki [1]: 36 µM

H-LRANISFKDMQLGR-OH
Ki [1]: 0.81 µM
EC50 (Cavia porcellus [2]): < 300 µM
Activity (Cavia porcellus [3]): 116%
EC50 (Homo sapiens [4]): 1.6 µM
Activity (Homo sapiens [5]): 133%

Ac-FKDMQLGR-OH [listing 2 of 2 here]
Ki [1]: 0.2 µM
EC50 (Homo sapiens [4]): 0.44 µM

CSCC[C@H](NC(=O)[C@H](CC(=O)O)NC(=O)[C@H](CCCCN)NC(=O)[C@@H](N)Cc1cn(C)cn1)C(=O)N[C@@H](CCC(N)=O)C(=O)N[C@@H](CC(C)C)C(=O)NCC(=O)N[C@@H](CCCNC(=N)N)C(=O)O (H-[His(τ-Me)]KDMQLGR-OH) [listing 1 of 2 here]
Ki [1]: 58 µM
EC50 (Homo sapiens [4]): 17 µM

CSCC[C@H](NC(=O)[C@H](CC(=O)O)NC(=O)[C@H](CCCCN)NC(=O)[C@@H](N)Cc1cn(C)cn1)C(=O)N[C@@H](CCC(N)=O)C(=O)N[C@@H](CC(C)C)C(=O)NCC(=O)N[C@@H](CCCNC(=N)N)C(=O)O (H-[His(τ-Me)]KDMQLGR-OH) [listing 2 of 2 here]
Activity (Homo sapiens [5]): 90%

CSCC[C@H](NC(=O)[C@H](CC(=O)O)NC(=O)[C@H](CCCCN)NC(=O)[C@@H](N)Cc1cccs1)C(=O)N[C@@H](CCC(N)=O)C(=O)N[C@@H](CC(C)C)C(=O)NCC(=O)N[C@@H](CCCN=C(N)N)C(=O)O [listing 2 of 2 here]
Activity (Homo sapiens [5]): 142%

CSCC[C@H](NC(=O)[C@H](CC(=O)O)NC(=O)[C@H](CCCCN)NC(=O)[C@@H](N)Cc1cncn1C)C(=O)N[C@@H](CCC(N)=O)C(=O)N[C@@H](CC(C)C)C(=O)NCC(=O)N[C@@H](CCCN=C(N)N)C(=O)O (H-[His(π-Me)]KDMQLGR-OH)
Ki [1]: 180 µM
EC50 (Homo sapiens [4]): 110 µM
Activity (Homo sapiens [5]): 88%

CSCC[C@H](NC(=O)[C@H](CC(=O)O)NC(=O)[C@H](CCCCN)NC(=O)[C@@H](N)c1ccccc1)C(=O)N[C@@H](CCC(N)=O)C(=O)N[C@@H](CC(C)C)C(=O)NCC(=O)N[C@@H](CCCN=C(N)N)C(=O)O (H-[Phg]KDMQLGR-OH) [listing 2 of 2 here]
Activity (Homo sapiens [5]): 72%

H-ANISFKDMQLGR-OH
EC50 (Cavia porcellus [2]): < 100 µM
Activity (Cavia porcellus [3]): 69%
EC50 (Homo sapiens [4]): 0.25 µM
Activity (Homo sapiens [5]): 85%

CSCC[C@H](NC(=O)[C@H](CC(=O)O)NC(=O)[C@H](CCCCN)NC(=O)CCc1ccccc1)C(=O)N[C@@H](CCC(N)=O)C(=O)N[C@@H](CC(C)C)C(=O)NCC(=O)N[C@@H](CCCNC(=N)N)C(=O)O (Hydrocinnamoyl-KDMQLGR-OH)
Ki [1]: 4.4 µM

CSCC[C@H](NC(=O)[C@H](CC(=O)O)NC(=O)[C@H](CCCCN)NC(=O)[C@@H](N)Cc1cccs1)C(=O)N[C@@H](CCC(N)=O)C(=O)N[C@@H](CC(C)C)C(=O)NCC(=O)N[C@@H](CCCNC(=N)N)C(=O)O
Ki [1]: 2.1 µM
